What was measured:
[1] = Inhibition of trypsin after 30 mins preincubated for 5 mins before addition of substrate
Summary of the method: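 Trypsin enzyme solution at 1 mg/mL in 50 mM Tris-HCl/100 mM NaCl/1 mM CaCl₂. Substrate solution was 2 mM N-benzoyl-D,L-arginine-p-nitroanilide in buffer. Test sample in ethanol was diluted with buffer and preincubated with enzyme in buffer for 5 min at 37 °C before substrate addition. Color was read at 405 nm immediately and after 30 min at 37 °C.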

[2] = Inhibition of Chymotrypsin after 30 mins preincubated for 5 mins before addition of substrate
Summary of the method: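 Chymotrypsin enzyme solution at 1 mg/mL in 50 mM Tris-HCl/100 mM NaCl/1 mM CaCl₂/1 mM HCl. Substrate solution was 2 mM […] in the same buffer. Samples were dissolved in ethanol and diluted in buffer. Enzyme, sample and buffer were preincubated 5 min at 37 °C, then substrate was added. Absorbance at 405 nm was read at once and after 30 min at 37 °C.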

SMILES | IC50 [1] | IC50 [2]
CC[C@H](C)[C@H]1C(=O)N(C)[C@@H](Cc2ccc(OC)c(Cl)c2)C(=O)N[C@@H](C(C)C)C(=O)O[C@H](C)[C@H](NC(=O)[C@H](O)CO)C(=O)N[C@@H](CCCNC(=N)N)C(=O)N[C@H]2CC[C@@H](O)N1C2=O | 3.5 µM | 19.6 µM
CC[C@H](C)[C@@H]1NC(=O)[C@H](Cc2ccc(OC)c(Cl)c2)N(C)C(=O)[C@H]([C@@H](C)CC)N2C(=O)[C@H](CC[C@H]2O)NC(=O)[C@H](CCCNC(=N)N)NC(=O)[C@@H](NC(=O)[C@@H](COS(=O)(=O)O)OS(=O)(=O)O)[C@@H](C)OC1=O | 1.7 µM | > 100 µM
CC[C@H](C)[C@@H]1NC(=O)[C@H](Cc2ccc(O)cc2)N(C)C(=O)[C@H]([C@@H](C)CC)N2C(=O)[C@H](CC[C@H]2O)NC(=O)[C@H](CCCNC(=N)N)NC(=O)[C@@H](NC(=O)[C@@H](COS(=O)(=O)O)OS(=O)(=O)O)[C@@H](C)OC1=O | 2.2 µM | > 100 µM
CC[C@H](C)[C@H]1C(=O)N(C)[C@@H](Cc2ccc(O)c(Cl)c2)C(=O)N[C@@H](C(C)C)C(=O)O[C@H](C)[C@H](NC(=O)[C@@H](COS(=O)(=O)O)OS(=O)(=O)O)C(=O)N[C@@H](CCCNC(=N)N)C(=O)N[C@H]2CC[C@@H](O)N1C2=O | 1.2 µM | > 100 µM

Compounds with a lower IC50 [1], results first:

IC50 [1] | IC50 [2] | SMILES
0.7 µM | 18.2 µM | CC[C@H](C)[C@@H]1NC(=O)[C@H](Cc2ccc(OC)c(Cl)c2)N(C)C(=O)[C@H]([C@@H](C)CC)N2C(=O)[C@H](CC[C@H]2O)NC(=O)[C@H](CCCNC(=N)N)NC(=O)[C@@H](NC(=O)[C@H](O)COS(=O)(=O)O)[C@@H](C)OC1=O
1.1 µM | 2.8 µM | CC[C@H](C)[C@H]1C(=O)N(C)[C@@H](Cc2ccc(OC)c(Cl)c2)C(=O)N[C@@H](C(C)C)C(=O)O[C@H](C)[C@H](NC(=O)[C@H](O)CO)C(=O)N[C@@H](CCCNC(=N)N)C(=O)N[C@H]2CC[C@@H](OC)N1C2=O
